# Source: publication PMC6032921 (Acta Physiologica (Oxford, England), 2018)
# Key:
# [1] = list of hypothermia‐inducing TRPV1 antagonists; cited from earlier work
# TRPV1 [2] = settings: cited from earlier work
# rats [3] = settings: cited from earlier work
# rat TRPV1 channels [4] = target: T1, rat TRPV1 channels (Rattus norvegicus, UniProt O35433); assay: ^45Ca^2+ uptake assay with scintillation counter, CHO cells expressing rat TRPV1; type: cell-based; settings: pH 5.0
# Outline: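 CHO cells stably expressing rat TRPV1 were seeded 2 days before the assay (20,000 cells/well). Cells were exposed for 2 min at room temperature to test compound (200 pmol L⁻¹ to 4 μmol L⁻¹) with capsaicin (500 nmol L⁻¹) in HBSS pH 7.4 with BSA and HEPES, or with compound in MES buffer pH 5.0 with 30 mmol L⁻¹ HEPES. ⁴⁵Ca²⁺ (10 μCi mL⁻¹ final) was added for 2 min, cells were washed, and uptake was measured by scintillation counting.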
# Trpv1 ^+/+ mice [5] = assay: Abdominal T b in Trpv1 +/+ mice, telemetry, i.p. catheter; type: in vivo, mouse; settings: 10 mg kg^−1 i.p.
# Outline: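 Mice of both sexes (18‐27 g) were habituated to wire‐mesh confiners for 8 days. Under ketamine‐xylazine they were implanted intraperitoneally with a telemetry transmitter and a saline‐filled catheter, and tested 3‐6 days later. Test compound (0.75 mg mL⁻¹ in saline with 5% Tween‐80, warmed to 37°C) was given as a 10 mg kg⁻¹ bolus (~13 mL kg⁻¹) via the catheter, versus vehicle. Abdominal T_b was analysed by 2‐way ANOVA with Fisher's LSD.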
# TRPV1 [6] = settings: cited from earlier work; for effect on TRPV1 activation by protons in vitro: ref Lehto et al 16
# Trpv1 ^−/− mice [7] = assay: Abdominal T b in Trpv1 −/− mice, telemetry, i.p. catheter; type: in vivo, mouse; settings: 10 mg kg^−1 i.p.
# Trpv1 ^−/− mice [8] = assay: Abdominal T b in Trpv1 −/− mice, telemetry, i.g. gavage; type: in vivo, mouse; settings: 30 mg kg^−1 i.g.
# Trpv1 ^+/+ mice [9] = assay: Abdominal T b in Trpv1 +/+ mice, telemetry, i.g. gavage; type: in vivo, mouse; settings: 30 mg kg^−1 i.g., at 140 minutes
# rat TRPV1 channels [10] = target: T1, rat TRPV1 channels; settings: cited from earlier work
# human TRPV1 channels = human TRPV1 channels (Homo sapiens, UniProt Q8NER1); settings: cited from earlier work
# Sequence of human TRPV1 channels (Q8NER1 whole entry): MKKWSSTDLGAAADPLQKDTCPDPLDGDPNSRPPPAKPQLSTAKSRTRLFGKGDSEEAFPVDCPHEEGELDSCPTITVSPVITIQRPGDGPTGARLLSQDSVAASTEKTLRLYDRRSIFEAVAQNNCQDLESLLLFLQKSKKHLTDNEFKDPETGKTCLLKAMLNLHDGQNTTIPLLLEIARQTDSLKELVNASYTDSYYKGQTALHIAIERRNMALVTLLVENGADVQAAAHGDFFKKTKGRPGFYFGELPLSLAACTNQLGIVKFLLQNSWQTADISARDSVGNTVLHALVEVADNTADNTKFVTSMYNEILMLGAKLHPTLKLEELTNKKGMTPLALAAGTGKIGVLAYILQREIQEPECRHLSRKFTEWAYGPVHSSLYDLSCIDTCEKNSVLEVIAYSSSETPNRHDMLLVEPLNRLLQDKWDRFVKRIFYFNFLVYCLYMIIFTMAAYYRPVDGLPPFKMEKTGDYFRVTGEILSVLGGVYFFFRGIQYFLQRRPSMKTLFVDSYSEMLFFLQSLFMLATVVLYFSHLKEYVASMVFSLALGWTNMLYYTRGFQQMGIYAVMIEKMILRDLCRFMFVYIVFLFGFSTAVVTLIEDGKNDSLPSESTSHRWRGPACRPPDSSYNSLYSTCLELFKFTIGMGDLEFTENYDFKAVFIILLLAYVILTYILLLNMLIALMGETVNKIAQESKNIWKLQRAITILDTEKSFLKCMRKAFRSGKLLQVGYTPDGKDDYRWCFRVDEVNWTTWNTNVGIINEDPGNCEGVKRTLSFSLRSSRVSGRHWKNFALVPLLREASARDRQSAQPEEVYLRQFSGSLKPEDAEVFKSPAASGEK
# corneal TRPV1 channels = corneal TRPV1 channels (Rattus norvegicus, UniProt O35433); assay: Eye‐wiping test after intra‐abdominal RTX desensitization; type: in vivo; settings: rats desensitized with RTX 20 μg kg^−1 i.p.
# Sequence of corneal TRPV1 channels (O35433 whole entry): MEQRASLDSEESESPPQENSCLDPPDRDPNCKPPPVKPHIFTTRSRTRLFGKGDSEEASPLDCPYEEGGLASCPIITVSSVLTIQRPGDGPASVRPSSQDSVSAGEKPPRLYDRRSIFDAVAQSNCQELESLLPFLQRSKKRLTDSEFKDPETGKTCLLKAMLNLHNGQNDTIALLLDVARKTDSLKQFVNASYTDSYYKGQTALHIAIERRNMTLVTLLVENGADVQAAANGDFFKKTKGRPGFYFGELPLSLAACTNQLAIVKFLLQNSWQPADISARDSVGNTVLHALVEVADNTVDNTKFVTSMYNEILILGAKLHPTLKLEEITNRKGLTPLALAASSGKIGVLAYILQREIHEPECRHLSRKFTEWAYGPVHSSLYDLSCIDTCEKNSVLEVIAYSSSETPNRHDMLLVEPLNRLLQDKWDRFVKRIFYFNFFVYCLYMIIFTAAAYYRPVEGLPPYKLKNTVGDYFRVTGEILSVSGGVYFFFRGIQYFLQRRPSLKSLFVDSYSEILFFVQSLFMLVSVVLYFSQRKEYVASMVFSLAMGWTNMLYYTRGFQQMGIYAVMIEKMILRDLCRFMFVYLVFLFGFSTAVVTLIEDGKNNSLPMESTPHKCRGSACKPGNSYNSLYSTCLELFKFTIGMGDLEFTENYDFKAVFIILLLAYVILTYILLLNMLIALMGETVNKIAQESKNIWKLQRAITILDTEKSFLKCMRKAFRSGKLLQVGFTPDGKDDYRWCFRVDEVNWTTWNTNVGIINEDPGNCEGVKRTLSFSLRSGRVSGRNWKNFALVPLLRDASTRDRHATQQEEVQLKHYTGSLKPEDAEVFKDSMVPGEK
# Outline: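 This test was done 6‐16 days after i.p. RTX (20 μg kg⁻¹) or vehicle pre‐treatment of rats. Counts were compared between desensitized and sham‐desensitized rats by […] 2‐tailed Student's t test.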
# humans = settings: clinical trial in humans; cited from earlier work
# rats [11] = settings: rat models of inflammatory pain and heat hyperalgesia; cited from earlier work
# T1 sequence (O35433 whole entry): as above
compound,measurement,setting,value
"C=C(C)[C@]12C[C@@H](C)[C@@]34O[C@](Cc5ccccc5)(O[C@@H]1[C@@H]3C=C(COC(=O)Cc1cc(I)c(O)c(OC)c1)C[C@]1(O)C(=O)C(C)=C[C@@H]41)O2 [5′‐I‐RTX, 5′‐iodo‐resiniferatoxin]",effect on deep body temperature (T b),[1],cause hypothermia
same,TRPV1 agonistic or capsaicin‐potentiating activity,TRPV1 [2],partial agonists
O=C(/C=C/c1ccc(C(F)(F)F)nc1N1CCCCC1)Nc1cccc2c1CC(O)CC2 (centres unmarked) [AMG0347],effect on deep T b in rats,rats [3],increase deep T b in rats
FC(F)(F)c1ccc(-c2cc(Nc3ccc4ncsc4c3)ncn2)c(NCC2CCCCC2)c1 [AMG7905],effect on ^45Ca^2+ influx in the proton activation mode,rat TRPV1 channels [4],concentration‐dependent potentiation
same,drop in T b compared to vehicle,Trpv1 ^+/+ mice [5],> 2 °C
same,effect on deep body temperature (T b),[1],cause hypothermia
same,effect on TRPV1 activation by protons in vitro,TRPV1 [6],potentiated TRPV1 activation by protons in vitro
same,effect on T b,Trpv1 ^−/− mice [7],neither A‐1165901 nor AMG7905 had any effect on T b
same,TRPV1 agonistic or capsaicin‐potentiating activity,TRPV1 [2],showed no TRPV1 agonistic or capsaicin‐potentiating activity
same,effect on T b,Trpv1 ^−/− mice [8],did not cause hypothermia
same,biggest intertreatment difference in T b (hypothermia vs vehicle),Trpv1 ^+/+ mice [9],7.8 °C
"O=C(/C=C/c1ccc(C(F)(F)F)cc1N1CCCCC1)Nc1cccc2c1C[C@H](O)C2 [AMG8562, (R, E)‐N‐(2‐hydroxy‐2,3‐dihydro‐1H‐inden‐4‐yl)‐3‐(2‐(piperidin‐1‐yl)‐4‐(trifluoromethyl)phenyl)‐acrylamide]",effect on deep body temperature (T b),[1],cause hypothermia
same,effect on TRPV1 activation by protons in vitro,TRPV1 [6],potentiated TRPV1 activation by protons in vitro
same,TRPV1 agonistic or capsaicin‐potentiating activity,TRPV1 [2],showed no TRPV1 agonistic or capsaicin‐potentiating activity
CC(=O)Nc1nc2c(Oc3cc(-c4ccc(C(F)(F)F)cc4)ncn3)cccc2s1 [AMG 517],effect on deep T b in rats,rats [3],increase deep T b in rats
"O=C(NCc1ccc(C(F)(F)F)cc1)Nc1cccc2cnccc12 [A‐425619, 1‐isoquinolin‐5‐yl‐3‐(4‐trifluoromethyl‐benzyl)‐urea]",effect on deep body temperature (T b),[1],cause hypothermia
same,TRPV1 agonistic or capsaicin‐potentiating activity,TRPV1 [2],showed no TRPV1 agonistic or capsaicin‐potentiating activity
"Cc1ccc(N2c3cccc(C(=O)Nc4ccc(OCC(F)(F)F)nc4)c3OC[C@@H]2CO)nc1 [JTS‐653, (3S)‐3‐(hydroxymethyl)‐4‐(5‐methylpyridin‐2‐yl)‐N‐[6‐(2,2,2‐trifluoroethoxy)pyridin‐3‐yl]‐3,4‐dihydro‐2H‐benzo[b][1,4]oxazine‐8‐carboxamide]",effect on proton‐induced activation of TRPV1,rat TRPV1 channels [10],potently block proton‐induced activation
same,effect on T b in rats,rats [3],cause hyperthermia in rats
same,effect on proton‐induced activation of TRPV1,human TRPV1 channels,potently block proton‐induced activation
CC(C)(C)c1ccc(CNC(=S)NCc2ccc(NS(C)(=O)=O)c(F)c2)cc1 [JYL1421],effect on deep body temperature (T b),[1],cause hypothermia
same,TRPV1 agonistic or capsaicin‐potentiating activity,TRPV1 [2],showed no TRPV1 agonistic or capsaicin‐potentiating activity
"C=C(C)[C@]12C[C@@H](C)[C@@]34O[C@](Cc5ccccc5)(O[C@@H]1[C@@H]3C=C(COC(=O)Cc1ccc(O)c(OC)c1)C[C@]1(O)C(=O)C(C)=C[C@@H]41)O2 [RTX, resiniferatoxin]",eye‐wiping response to topical RTX in desensitized vs sham‐desensitized rats,corneal TRPV1 channels,no meaningful difference
"O=C(Nc1ccc(C(F)(F)F)cn1)N1CC=C(c2ncc([C@H](O)CO)cc2Cl)CC1 [V116517, 4‐[3‐chloro‐5‐[(1S)‐1,2‐dihydroxyethyl]‐2‐pyridyl]‐N‐[5‐(trifluoromethyl)‐2‐pyridyl]‐3,6‐dihydro‐2H‐pyridine‐1‐carboxamide]",effect on T b in rats,rats [3],causing hyperthermia in rats
same,effect on TRPV1 activation by protons,TRPV1 [6],potently blocking TRPV1 activation by protons
same,effect on T b in humans,humans,caused no hyperthermia
Oc1cc2c(cc1O)CN(C(=S)NCCc1ccc(Cl)cc1)CCC2 [capsazepine],effect on proton activation of TRPV1,rat TRPV1 channels [10],no allosteric effect on proton activation
same,effect on T b in rats,rats [3],does not affect T b in rats
same,efficacy in pain models,rats [11],efficacious
